{
  "source": "ChEMBL document CHEMBL1139403",
  "about": "“Syntheses and anti-depressant activity of 5-amino-1, 3, 4-thiadiazole-2-thiol imines and thiobenzyl derivatives” (2008)",
  "key": {"Mus musculus [1]": {"system": "Mus musculus", "experiment": "Neurotoxicity in albino mouse assessed as animal in lateral position at 10 mg/kg, ip administered 1 hr prior to ethanol challenge measured after 30 mins", "assay_type": "functional", "settings": "route intraperitoneal"}, "Mus musculus [2]": {"system": "Mus musculus", "experiment": "Antidepressant activity in albino mouse assessed as decrease in immobility time at 10 mg/kg, ip after 60 mins by forced-swimming test relative to untreated control", "assay_type": "functional", "design": "scale not given: the % may be the effect or the level left", "settings": "route intraperitoneal", "method_in_brief": "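Albino mice given 10 mg/kg ip; forced swim in a vertical Plexiglas cylinder of water at 25 °C for 15 min, immobility plateauing after 5–6 min; % immobility calculated; mice dried in a heated enclosure (32 °C) afterwards.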"}},
  "data": [
    {"compound": "COc1ccc(/C=C/C(=N\\c2nnc(SCc3ccccc3)s2)c2ccc(Cl)cc2)cc1", "values": [
      {"measurement": "Activity", "setting": "Mus musculus [1]", "value": "<50", "unit": "%"},
      {"measurement": "Activity", "setting": "Mus musculus [2]", "value": 77.99, "unit": "%"}
    ]},
    {"compound": "Clc1ccc(/C=C/C(=N\\c2nnc(SCc3ccccc3)s2)c2ccc(Cl)cc2)cc1", "values": [
      {"measurement": "Activity", "setting": "Mus musculus [1]", "value": "<50", "unit": "%"}
    ]},
    {"compound": "COc1ccc(/C=C/C(=N\\c2nnc(SCc3ccc(Cl)cc3)s2)c2ccc(Cl)cc2)cc1", "values": [
      {"measurement": "Activity", "setting": "Mus musculus [1]", "value": "<50", "unit": "%"},
      {"measurement": "Activity", "setting": "Mus musculus [2]", "value": 84.23, "unit": "%"}
    ]},
    {"compound": "Clc1ccc(/C=C/C(=N\\c2nnc(SCc3ccc(Cl)cc3)s2)c2ccc(Cl)cc2)cc1", "values": [
      {"measurement": "Activity", "setting": "Mus musculus [1]", "value": "<50", "unit": "%"},
      {"measurement": "Activity", "setting": "Mus musculus [2]", "value": 87.57, "unit": "%"}
    ]},
    {"compound": "CN(C)CCCN1c2ccccc2CCc2ccccc21", "note": "[IMIPRAMINE]", "values": [
      {"measurement": "Activity", "setting": "Mus musculus [1]", "value": "<50", "unit": "%"},
      {"measurement": "Activity", "setting": "Mus musculus [2]", "value": 82, "unit": "%"}
    ]}
  ]
}
